According to ChEMBL document CHEMBL1135694, “Optimization of alkylidene hydrazide based human glucagon receptor antagonists. Discovery of the highly potent and orally available 3-cyano-4-hydroxybenzoic acid [1-(2,3,5,6-tetramethylbenzyl)-1H-indol-4-ylmethylene]hydrazide” (J Med Chem, 2002):

Assays:
[1] = Turnover in rat liver microsomes; format: ADME, Microsome
How it was run: (§1)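 Rat liver microsomes (0.331 mg/mL protein) with 10 µM compound, 1 mM UDP-GA and 1 mM NADPH in KH2PO4 buffer, pH 7.4, at 37 °C. Sampled at 0-30 min (n = 3), stopped with MeCN. Rate was taken from parent disappearance by LC-MS.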

[2] = target: Glucagon receptor (Homo sapiens, UniProt P47871); test: In vitro binding affinity for recombinant human glucagon receptor (hGGR) in BHK cells; format: cell-based
How it was run: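 Membranes (4 µg) from BHK cells expressing the cloned human glucagon receptor. Compounds were diluted in DMSO, and a glucagon standard curve was run. IC50 given as mean ± SD, n = 3.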

[3] = organism: Rattus norvegicus; test: In vitro metabolic turnover in rat liver microsomes was determined; format: functional; conditions: Microsome; how it was run: as §1

Sequence of Glucagon receptor (P47871 whole entry): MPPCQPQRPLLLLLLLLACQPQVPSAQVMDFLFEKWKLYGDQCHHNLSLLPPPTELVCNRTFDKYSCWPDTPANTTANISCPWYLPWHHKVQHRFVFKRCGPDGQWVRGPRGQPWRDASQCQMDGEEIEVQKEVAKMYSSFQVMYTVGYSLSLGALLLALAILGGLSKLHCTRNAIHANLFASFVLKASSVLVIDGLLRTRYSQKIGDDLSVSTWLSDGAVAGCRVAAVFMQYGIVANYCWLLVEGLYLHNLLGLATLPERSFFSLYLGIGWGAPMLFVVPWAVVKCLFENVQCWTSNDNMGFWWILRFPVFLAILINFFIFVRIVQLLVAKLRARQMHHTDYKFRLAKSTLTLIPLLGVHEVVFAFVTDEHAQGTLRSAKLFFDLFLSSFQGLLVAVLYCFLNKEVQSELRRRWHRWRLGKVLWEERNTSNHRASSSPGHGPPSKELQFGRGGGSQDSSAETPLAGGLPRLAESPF

SMILES | Metabolism [1] [pmol/min/mg] | IC50 [2] [nM] | Metabolism (pM min-1 mg-1) [3]
CC(C)c1ccc(Cn2ccc3c(/C=N/NC(=O)c4ccc(O)c(Cl)c4)cccc32)cc1 | 48 | 23 | 
O=C(N/N=C/c1ccc(C(=O)NCCc2ccc(Cl)cc2)c2ccccc12)c1ccc(O)c(Cl)c1 | 32 | 5.9 | 
CC(C)CS(=O)(=O)c1ccc(/C=N/NC(=O)c2ccc(O)c(Cl)c2)c2ccccc12 | 110 | 181 | 
O=C(N/N=C/c1ccc(CO)c2ccccc12)c1ccc(O)c(F)c1 | 89 | 29.4 | 
CN1CCN(C(=O)Cc2ccc(/C=N/NC(=O)c3ccc(O)c(Cl)c3)c3ccccc23)CC1 | 283 | 268 | 
CCN(CC)C(=O)Cc1ccc(/C=N/NC(=O)c2ccc(O)c(Cl)c2)c2ccccc12 | 323 | 22.6 | 
O=C(N/N=C/c1ccc(OCCNCc2ccc(Cl)c(Cl)c2)c2ccccc12)c1ccc(O)c(Cl)c1 |  | 14.7 | 
N#Cc1cc(C(=O)N/N=C/c2ccc(N(C(=O)C3CCCC3)C(=O)C3CCCC3)c3ccccc23)ccc1O | 250 | 2.8 | 
NC(=O)[C@H](Cc1ccccc1)NCc1ccc(/C=N/NC(=O)c2ccc(O)c(Cl)c2)c2ccccc12 | 178 | 61.8 | 
COc1cc(NC(=O)CSc2ccc(OC(F)(F)F)cc2)ccc1/C=N/NC(=O)c1ccc(O)c(Cl)c1 | 23 | 14.5 | 
COc1cc(/C=N/NC(=O)c2ccc(O)c(Cl)c2)ccc1NC(=O)COc1ccc(OC(F)(F)F)cc1 | 136 | 73 | 
O=C(N/N=C/c1cccc2c1ccn2Cc1ccc(Cl)c(Cl)c1)c1ccc(O)c(Cl)c1 | 190 | 27.5 | 
N#Cc1cc(C(=O)N/N=C/c2ccc(OCC(=O)N3CC=C(c4ccc(Br)cc4)CC3)c3ccccc23)ccc1O | 50 | 6.1 | 
O=C(N/N=C/c1ccc(C(=O)N2CCN(Cc3ccc(Cl)cc3)CC2)c2ccccc12)c1ccc(O)c(Cl)c1 | 77 | 11.3 | 
Cc1cc(C)c(Cn2ccc3c(/C=N/NC(=O)c4ccc(O)c(Cl)c4)cccc32)c(C)c1 |  | 5.8 | 
O=C(N/N=C/c1ccc(CC(=O)N2CCN(Cc3ccc(Cl)cc3)CC2)c2ccccc12)c1ccc(O)c(Cl)c1 | 101 | 4.6 | 
O=C(N/N=C/c1cccc2c(OCc3ccc(OC(F)(F)F)cc3)cccc12)c1ccc(O)c(Cl)c1 |  | 12.9 | 
O=C(N/N=C/c1ccc(O)c2ccccc12)c1ccc(O)c(Cl)c1 |  | 203 | 
O=C(N/N=C/c1cn(Cc2ccccc2)c2ccccc12)c1ccc(O)c(Cl)c1 |  | 615 | 
N#Cc1cc(C(=O)N/N=C/c2cccc3c2ccn3Cc2ccc(C(F)(F)F)cc2)ccc1O | 59 | 22.3 | 
O=C(N/N=C/c1ccc(OCCNCCc2ccc(Br)cc2)c2ccccc12)c1ccc(O)c(Cl)c1 | 250 | 19.7 | 
CC(C)(C)C(=O)Nc1ccc(/C=N/NC(=O)c2ccc(O)c(Cl)c2)c2ccccc12 | 45 | 33 | 
CCN(CC)C(=O)COc1ccc(/C=N/NC(=O)c2ccc(O)c(Cl)c2)c2ccccc12 | 302 | 49.7 | 
O=C(N/N=C/c1ccc(CC(=O)N2CCN(Cc3ccccc3)CC2)c2ccccc12)c1ccc(O)c(Cl)c1 | 359 | 9.2 | 
CCN(CC)C(=O)Cn1ccc2c(/C=N/NC(=O)c3ccc(O)c(Cl)c3)cccc21 | 165 | 2540 | 

SMILES | Metabolism [1] [pmol/min/mg] | IC50 [2] [nM] | Metabolism (pM min-1 mg-1) [3]
O=C(N/N=C/c1ccc(OCCNCc2ccccc2OC(F)(F)F)c2ccccc12)c1ccc(O)c(Cl)c1 | 233 | 54.3 | 
O=C(N/N=C/c1ccc(OCC(=O)N2CCc3ccccc3C2)c2ccccc12)c1ccc(O)c(Cl)c1 | 254 | 13.8 | 
O=C(N/N=C/c1ccc(CC(=O)N2CCN(c3ccc(F)cc3)CC2)c2ccccc12)c1ccc(O)c(Cl)c1 | 160 | 12.3 | 
O=C(N/N=C/c1ccc(CO)c2ccccc12)c1ccc(O)c(Cl)c1Cl |  | 53.8 | 103
O=C(N/N=C/c1ccc(CN2CCN(Cc3ccc(Cl)cc3)CC2)c2ccccc12)c1ccc(O)c(Cl)c1 | 51 | 96.7 | 
COCc1ccc(/C=N/NC(=O)c2ccc(O)c(Cl)c2)c2ccccc12 |  | 75.5 | 
CN(C)CCN(Cc1ccccc1)C(=O)Cc1ccc(/C=N/NC(=O)c2ccc(O)c(Cl)c2)c2ccccc12 |  | 6.2 | 
COc1cc(NC(=O)CCc2ccc(C(F)(F)F)cc2)ccc1/C=N/NC(=O)c1ccc(O)c(Cl)c1 |  | 33.5 | 
O=C(N/N=C/c1cn(Cc2ccc(OC(F)F)cc2)c2ccccc12)c1ccc(O)c(Cl)c1 |  | 305 | 
CCN(CC)C(=O)Cc1ccc(/C=N/NC(=O)c2ccc(O)c(C#N)c2)c2ccccc12 | 130 | 16.5 | 
O=C(COc1ccc(/C=N/NC(=O)c2ccc(O)c(Cl)c2)c2ccccc12)Nc1ccc(Cl)cc1 |  | 51.7 | 
O=C(COc1ccc(/C=N/NC(=O)c2ccc(O)c(Cl)c2)c2ccccc12)NC1CCN(Cc2ccccc2)C1 (centres undefined) | 187 | 89.3 | 
COc1cc(NC(=O)CCc2ccc(C(F)(F)F)cc2)ccc1/C=N/NC(=O)c1ccc(O)c(Cl)c1.O | 107 | 21.2 | 
O=C(N/N=C/c1ccc(OCC(=O)N2CCC(O)(c3ccc(Br)cc3)CC2)c2ccccc12)c1ccc(O)c(Cl)c1 |  | 11.4 | 
CN(C)CCN(Cc1ccccc1)C(=O)Cc1ccc(/C=N/NC(=O)c2ccc(O)c(C#N)c2)c2ccccc12 | 240 | 10.4 | 
CC1CCCCN1C(=O)Cc1ccc(/C=N/NC(=O)c2ccc(O)c(Cl)c2)c2ccccc12 (centres undefined) | 267 | 8.3 | 
N#Cc1cc(C(=O)N/N=C/c2cn(C(=O)CC3CCCC3)c3ccccc23)ccc1O | 136 | 6.4 | 
O=C(N/N=C/c1ccc(OCCNCc2ccc(OC(F)(F)F)cc2)c2ccccc12)c1ccc(O)c(Cl)c1 | 167 | 27.7 | 
O=C(N/N=C/c1ccc(OCC(=O)N2CC=C(c3ccc(Br)cc3)CC2)c2ccccc12)c1ccc(O)c(Cl)c1 | 44 | 6.6 | 
CN(C)CCN(C)C(=O)Cc1ccc(/C=N/NC(=O)c2ccc(O)c(Cl)c2)c2ccccc12 |  | 441 | 
CCN(CC)C(=O)c1ccc(/C=N/NC(=O)c2ccc(O)c(Cl)c2)c2ccccc12 | 124 | 35.4 | 
O=C(N/N=C/c1ccc(NC(=O)C2CCCC2)c2ccccc12)c1ccc(O)c(Cl)c1 | 134 | 38.8 | 
O=C(N/N=C/c1ccc(CS(=O)(=O)C2CCCC2)c2ccccc12)c1ccc(O)c(Cl)c1 |  | 221 | 
COc1cc(/C=N/NC(=O)c2ccc(O)c(Cl)c2)cc(Cl)c1OCCN1CCc2ccccc2C1 |  | 485 | 
N#Cc1cc(C(=O)N/N=C/c2ccc(C(=O)N3CCN(Cc4ccc(Cl)cc4)CC3)c3ccccc23)ccc1O | 53 | 4.9 | 

Continued, in another order:

Metabolism [1] [pmol/min/mg] | IC50 [2] [nM] | SMILES | Metabolism (pM min-1 mg-1) [3]
225 | 200 | O=C(N/N=C/c1cccc2c(CO)cccc12)c1ccc(O)c(Cl)c1 | 
279 | 7.4 | CCC1CCCCN1C(=O)Cc1ccc(/C=N/NC(=O)c2ccc(O)c(Cl)c2)c2ccccc12 (centres undefined) | 
116 | 33.8 | O=C(N/N=C/c1cccc2c1ccn2Cc1ccc(C(F)(F)F)cc1)c1ccc(O)c(Cl)c1 | 
 | 15.7 | COc1cc(NC(=O)CCc2ccc(C(F)(F)F)cc2)ccc1/C=N/NC(=O)c1ccc(O)c(C#N)c1 | 
110 | 357 | CC(C)S(=O)(=O)c1ccc(/C=N/NC(=O)c2ccc(O)c(Cl)c2)c2ccccc12 | 
 | 3.4 | O=C(N/N=C/c1ccc(N(C(=O)C2CCCC2)C(=O)C2CCCC2)c2ccccc12)c1ccc(O)c(Cl)c1 | 
14 | 6.8 | O=C(N/N=C/c1ccc(CS(=O)(=O)Cc2ccc(OC(F)(F)F)cc2)c2ccccc12)c1ccc(O)c(Cl)c1 | 
 | 286 | O=C(N/N=C/c1ccc2c(ccn2Cc2ccc(OC(F)(F)F)cc2)c1)c1ccc(O)c(Cl)c1 | 
75 | 41.1 | O=C(N/N=C/c1ccc(CO)c2ccccc12)c1ccc(O)c(Cl)c1 | 
178 | 7.9 | O=C(N/N=C/c1ccc(CC(=O)N2CCN(c3ccccc3F)CC2)c2ccccc12)c1ccc(O)c(Cl)c1 | 
 | 133 | COc1cc(OCCNCc2ccc(C(F)(F)F)cc2)ccc1/C=N/NC(=O)c1ccc(O)c(Cl)c1 | 
74 | 63.2 | COc1cc(/C=N/NC(=O)c2ccc(O)c(Cl)c2)ccc1NC(=O)Cc1csc2ccccc12 | 
606 | 19.1 | CN(C)c1ccc(C(=O)n2cc(/C=N/NC(=O)c3ccc(O)c(C#N)c3)c3ccccc32)cc1 | 
322 | 120 | COc1cc(OCCN2CCc3ccccc3C2)ccc1/C=N/NC(=O)c1ccc(O)c(Cl)c1 | 
31 | 163 | CC(C)S(=O)(=O)Cc1ccc(/C=N/NC(=O)c2ccc(O)c(C#N)c2)c2ccccc12 | 
65 | 11.6 | CC1CCCCN1C(=O)Cc1ccc(/C=N/NC(=O)c2ccc(O)c(C#N)c2)c2ccccc12 (centres undefined) | 
105 | 5.3 | Cc1cc(C)c(C)c(Cn2ccc3c(/C=N/NC(=O)c4ccc(O)c(Cl)c4)cccc32)c1C | 
37 | 29.8 | N#Cc1cc(C(=O)N/N=C/c2ccc(CO)c3ccccc23)ccc1O | 
 | 28.7 | COc1cc(NC(=O)Cc2ccc(Cl)cc2)ccc1/C=N/NC(=O)c1ccc(O)c(C#N)c1 | 
31 | 90.6 | COc1ccc2oc(C(=O)Nc3ccc(/C=N/NC(=O)c4ccc(O)c(Cl)c4)c(OC)c3)cc2c1 | 
 | 22.9 | O=C(N/N=C/c1cccc2c1ccn2Cc1ccc(OC(F)(F)F)cc1)c1ccc(O)c(Cl)c1 | 
51 | 47.8 | COc1cc(NC(=O)Cc2cccc(C(F)(F)F)c2)ccc1/C=N/NC(=O)c1ccc(O)c(C#N)c1 | 
